Results on 1 molecule are retold here after publication PMC5164959 (Biochemical pharmacology, 2016).

Like-named read-outs stand apart in the source and are kept apart here.

The target in experiment [1] is DGKα (Rattus norvegicus, UniProt P51556). Briefly: Kinase assay with purified DGKα and PC:DAG:PS liposomes. The format is biochemical. To be noted: for Vmax (ATP): ATP-dependent activity; for Vmax (DAG): DAG-dependent activity; for Decrease of Vmax of purified DGKα: 0.5 mol% drug. The essentials:
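Rat FLAG-DGKα was expressed in HeLa cells by adenovirus (72 h) and purified on FLAG M2 beads. Reactions contained buffer B (MOPS pH 7.5), 1 mM CaCl2, 1 mM DTT and 4.75 mM PC:PS:DAG liposomes (5 mol% DAG), with test compound built into the liposomes at 0.5 or 2.0 mol% or added from DMSO. Reactions with [γ32P]-ATP ran 15 min at 25°C. Km and Vmax came from Michaelis-Menten non-linear regression.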

The target in experiment [2] is DGKβ (Rattus norvegicus, UniProt P49621). Description: Kinase assay with HEK 293T cell homogenate over-expressing DGKβ. To be noted: 20 μM inhibitor, dioleoyl DAG liposomes. The format is biochemical. The essentials:
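Reactions contained 5 μg homogenate, 2 mM liposomes (10 mol% dioleoyl DAG, 40 mol% PS, 50 mol% PC), buffer B, 1 mM DTT, 1 mM CaCl2 and [γ32P]-ATP, 20 min at 30°C. Test compound was added from DMSO. Organic-phase 32P was counted and expressed as percent of DMSO control after subtracting the GFP-lysate background.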

Experiment [3] has as its target DGKθ (Homo sapiens, UniProt P52824). Briefly: Kinase assay with HEK 293T cell homogenate over-expressing DGKθ. To be noted: 20 μM inhibitor, dioleoyl DAG liposomes. The format is biochemical. The essentials: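 Reactions without CaCl2 contained 5 μg homogenate, 2 mM liposomes (10 mol% dioleoyl DAG, 40 mol% PS, 50 mol% PC), buffer B, 1 mM DTT and [γ32P]-ATP, 20 min at 30°C. Test compound was added from DMSO. Extracted 32P-lipid was counted, GFP-lysate normalized, and expressed as percent of DMSO control.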

Experiment [4] has as its target 5-HT1D (Homo sapiens, UniProt P28221). Description: Radioligand competition binding assay. The essentials:
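Run by the NIMH PDSP as radioligand competition binding assays. The primary screen used 10 μM test compound and reported mean percent inhibition of radioligand binding (n=4); above 50% counted as significant. At those receptors, IC50 values came from non-linear regression of competition binding isotherms and were converted to Ki with the Cheng-Prusoff equation.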
Background: In a radioligand displacement assay an active substance lowers the binding of a labelled ligand.

Experiment [5] concerns the target 5-HT2A (Homo sapiens, UniProt P28223). Description: Radioligand competition binding assay.
The target of experiment [6] is 5-HT2B (Homo sapiens, UniProt P41595). Description: Radioligand competition binding assay.
Experiment [7] concerns DGKθ. As to conditions: cited from earlier work.

Sequence of DGKα (P51556 whole entry): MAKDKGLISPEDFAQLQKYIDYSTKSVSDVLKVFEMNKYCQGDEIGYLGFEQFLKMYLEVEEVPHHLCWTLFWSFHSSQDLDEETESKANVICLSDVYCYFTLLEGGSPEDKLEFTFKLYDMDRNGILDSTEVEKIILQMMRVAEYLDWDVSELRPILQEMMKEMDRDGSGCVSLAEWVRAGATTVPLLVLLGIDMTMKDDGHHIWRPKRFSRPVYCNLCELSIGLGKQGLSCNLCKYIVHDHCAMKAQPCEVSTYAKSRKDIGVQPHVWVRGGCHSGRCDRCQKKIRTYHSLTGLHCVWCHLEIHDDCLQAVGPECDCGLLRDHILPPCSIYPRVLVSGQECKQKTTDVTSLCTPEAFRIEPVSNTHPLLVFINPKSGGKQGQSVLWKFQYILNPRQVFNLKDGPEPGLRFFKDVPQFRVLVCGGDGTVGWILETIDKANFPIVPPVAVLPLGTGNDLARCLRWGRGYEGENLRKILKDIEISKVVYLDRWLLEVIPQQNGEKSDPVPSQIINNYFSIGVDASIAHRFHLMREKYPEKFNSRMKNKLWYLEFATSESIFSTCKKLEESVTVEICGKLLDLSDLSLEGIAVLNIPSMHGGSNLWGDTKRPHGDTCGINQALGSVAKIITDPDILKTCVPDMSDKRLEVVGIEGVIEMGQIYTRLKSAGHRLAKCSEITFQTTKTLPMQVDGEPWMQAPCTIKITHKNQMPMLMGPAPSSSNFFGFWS
Sequence of 5-HT2A (P28223 whole entry, species assumed): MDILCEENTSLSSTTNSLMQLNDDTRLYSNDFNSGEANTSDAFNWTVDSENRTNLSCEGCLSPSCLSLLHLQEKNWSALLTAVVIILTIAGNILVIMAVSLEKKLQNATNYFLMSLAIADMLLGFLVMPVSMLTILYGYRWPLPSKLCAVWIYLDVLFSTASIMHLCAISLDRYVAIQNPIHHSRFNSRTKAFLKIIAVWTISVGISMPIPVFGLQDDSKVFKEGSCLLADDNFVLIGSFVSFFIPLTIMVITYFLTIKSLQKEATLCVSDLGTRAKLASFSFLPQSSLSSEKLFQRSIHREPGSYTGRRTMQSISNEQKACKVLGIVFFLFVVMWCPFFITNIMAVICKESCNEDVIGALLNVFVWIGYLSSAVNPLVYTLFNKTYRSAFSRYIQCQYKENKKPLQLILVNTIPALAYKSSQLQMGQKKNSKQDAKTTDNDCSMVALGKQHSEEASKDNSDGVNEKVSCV
Sequence of 5-HT2B (P41595 whole entry, species assumed): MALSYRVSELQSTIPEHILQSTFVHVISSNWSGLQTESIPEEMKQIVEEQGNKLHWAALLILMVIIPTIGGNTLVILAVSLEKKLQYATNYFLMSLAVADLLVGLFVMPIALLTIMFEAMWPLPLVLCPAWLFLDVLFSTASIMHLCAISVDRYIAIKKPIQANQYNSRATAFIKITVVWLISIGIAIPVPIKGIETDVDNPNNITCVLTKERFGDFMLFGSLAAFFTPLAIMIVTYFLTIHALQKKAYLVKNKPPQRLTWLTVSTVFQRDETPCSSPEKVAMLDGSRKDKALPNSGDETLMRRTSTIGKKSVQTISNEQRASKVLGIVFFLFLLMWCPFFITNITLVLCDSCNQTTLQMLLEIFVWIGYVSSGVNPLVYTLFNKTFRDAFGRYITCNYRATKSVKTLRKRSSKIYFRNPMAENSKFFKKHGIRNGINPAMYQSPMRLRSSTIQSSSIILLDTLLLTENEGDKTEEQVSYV
Sequence of 5-HT1D (P28221 whole entry, species assumed): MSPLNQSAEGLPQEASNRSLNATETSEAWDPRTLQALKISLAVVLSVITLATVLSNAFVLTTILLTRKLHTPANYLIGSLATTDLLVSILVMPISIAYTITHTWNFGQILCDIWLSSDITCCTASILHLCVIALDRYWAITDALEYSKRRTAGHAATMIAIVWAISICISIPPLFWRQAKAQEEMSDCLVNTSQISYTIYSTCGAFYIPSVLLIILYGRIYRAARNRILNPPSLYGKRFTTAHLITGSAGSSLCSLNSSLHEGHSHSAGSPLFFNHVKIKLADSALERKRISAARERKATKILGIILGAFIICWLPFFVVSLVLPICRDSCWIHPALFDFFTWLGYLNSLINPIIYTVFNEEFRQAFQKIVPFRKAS
Sequence of DGKθ (Homo sapiens, UniProt P52824) (P52824 whole entry): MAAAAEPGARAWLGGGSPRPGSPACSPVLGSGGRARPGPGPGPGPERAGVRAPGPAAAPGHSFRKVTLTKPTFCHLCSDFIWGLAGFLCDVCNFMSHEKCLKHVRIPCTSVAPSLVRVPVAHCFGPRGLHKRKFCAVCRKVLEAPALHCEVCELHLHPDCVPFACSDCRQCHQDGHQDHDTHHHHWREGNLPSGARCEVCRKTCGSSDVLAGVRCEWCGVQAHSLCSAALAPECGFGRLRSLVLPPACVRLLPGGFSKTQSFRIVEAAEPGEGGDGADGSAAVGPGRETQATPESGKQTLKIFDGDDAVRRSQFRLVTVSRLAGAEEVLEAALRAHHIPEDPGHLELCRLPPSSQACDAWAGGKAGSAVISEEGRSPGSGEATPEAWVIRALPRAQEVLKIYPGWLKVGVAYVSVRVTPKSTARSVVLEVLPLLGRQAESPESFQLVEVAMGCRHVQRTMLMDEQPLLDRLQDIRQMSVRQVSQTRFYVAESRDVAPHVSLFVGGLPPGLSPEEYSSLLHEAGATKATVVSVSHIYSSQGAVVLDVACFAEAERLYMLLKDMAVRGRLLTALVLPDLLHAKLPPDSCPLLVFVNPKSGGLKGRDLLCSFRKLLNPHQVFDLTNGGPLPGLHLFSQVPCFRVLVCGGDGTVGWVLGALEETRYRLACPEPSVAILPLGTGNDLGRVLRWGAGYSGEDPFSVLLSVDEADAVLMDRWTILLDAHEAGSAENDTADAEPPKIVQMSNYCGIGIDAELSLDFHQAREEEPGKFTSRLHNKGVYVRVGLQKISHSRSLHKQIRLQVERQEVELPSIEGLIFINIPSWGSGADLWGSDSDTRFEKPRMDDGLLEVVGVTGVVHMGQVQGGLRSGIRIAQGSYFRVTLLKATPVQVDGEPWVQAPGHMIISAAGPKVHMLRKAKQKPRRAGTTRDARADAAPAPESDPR

Usually Km stands for the substrate concentration at which the rate is half of its maximum. Usually Ki stands for the dissociation constant of the complex between target and ligand, obtained from inhibition or displacement. Regarding `Cc1nc2sccn2c(=O)c1CCN1CCC(=C(c2ccccc2)c2ccc(F)cc2)CC1` [R59022], the “Vmax (ATP)” value is listed as 32 ± 1 nmol/min/mg in experiment [1] (0.5 mol% drug in liposomes, 5 mol% DAG) and 20 ± 1 ^† nmol/min/mg in experiment [1] (2.0 mol% drug in liposomes, 5 mol% DAG). Also, the “Vmax (DAG)” value came out at 22 ± 1 nmol/min/mg in experiment [1] (0.5 mol% drug in liposomes, 1 mM ATP) and 16 ± 1.5 nmol/min/mg in experiment [1] (2.0 mol% drug in liposomes, 1 mM ATP). For the same molecule, the “Decrease of Vmax of purified DGKα” value in experiment [1] (in the context of ATP) is 25%; in experiment [1] (in the context of DAG), 40%. Also, the Michaelis constant (Km) in experiment [1] (read-out: Km^app (ATP), 0.5 mol% drug in liposomes, 5 mol% DAG) was determined as 50 ± 10 µM; in experiment [1] (read-out: Km^app (ATP), 2.0 mol% drug in liposomes, 5 mol% DAG), 30 ± 10 µM; in experiment [1] (read-out: Km^app (DAG), 0.5 mol% drug in liposomes, 1 mM ATP), 110 ± 20 µM; in experiment [1] (read-out: Km^app (DAG), 2.0 mol% drug in liposomes, 1 mM ATP), 100 ± 20 µM. Besides, the “Activity of DGKβ, percent of control” value in experiment [2] is “not detectably inhibited”. The “Activity of DGKθ, percent of control” value in experiment [3] is recorded as “not detectably inhibited”. In experiment [4] (10 μM test compound, n=4), the “Percent Inhibition of Binding 5-HT1D” value stood at 90.4%. The inhibitory constant (Ki) worked out at 12.3 nM in experiment [4] (read-out: Ki 5-HT1D, Cheng-Prusoff from best-fit IC50); 2.2 nM in experiment [5] (read-out: Ki 5-HT2A, Cheng-Prusoff from best-fit IC50); 2.7 nM in experiment [6] (read-out: Ki 5-HT2B, Cheng-Prusoff from best-fit IC50). Moreover, in experiment [5] (10 μM test compound, n=4), the “Percent Inhibition of Binding 5-HT2A” value is listed as 98.2%. The “Percent Inhibition of Binding 5-HT2B” value in experiment [6] (10 μM test compound, n=4) was 100.5%. Also, the “Inhibition of DGKθ” value in experiment [7] is listed as “reported to inhibit”.
